Data published in ChEMBL document CHEMBL4825712.
The source made the active and inactive calls. The rule behind the calls is not given here.

How the values were obtained:
Influenza A virus [1] = assay: Antiviral activity against Influenza A virus A/WSN/33(H1N1) infected in human A549 cells assessed as reduction in M mRNA level by smRNA FISH followed by fluorescence microscopy; type: functional, organism-based; conditions: A/WSN/1933(H1N1)
In short: (§1)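 A549 cells on gelatin-coated coverslips were infected with WSN at MOI 2 for 8 h. Cells were fixed in 4% PFA, held in 70% ethanol for 12 h at 4 °C, and hybridized with M, HA or NS smRNA-FISH probes at 37 °C for 4 h. After a formamide/SSC wash, nuclei were stained with Hoechst and imaged by fluorescence microscopy.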

Influenza A virus [2] = assay: Antiviral activity against Influenza A virus A/WSN/33(H1N1) infected in human A549 cells assessed as reduction in HA mRNA level by smRNA FISH followed by fluorescence microscopy; type: functional, organism-based; conditions: A/WSN/1933(H1N1); in short: as §1
Influenza A virus [3] = assay: Antiviral activity against Influenza A virus A/WSN/33(H1N1) infected in human A549 cells assessed as reduction in NS mRNA level by smRNA FISH followed by fluorescence microscopy; type: functional, organism-based; conditions: A/WSN/1933(H1N1); in short: as §1
Influenza A virus [4] = assay: Antiviral activity against Influenza A virus A/WSN/33(H1N1) infected in human A549 cells assessed as reduction in poly(A) RNA/GAPDH mRNA level at 1 uM by smRNA FISH followed by fluorescence microscopy; type: functional, organism-based; conditions: A/WSN/1933(H1N1)
Influenza A virus [5] = assay: Antiviral activity against Influenza A virus A/WSN/33(H1N1) infected in human A549 cells assessed as reduction in HA mRNA level by qRT-PCR analysis; type: functional, organism-based; conditions: A/WSN/1933(H1N1)
In short: (§2)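 A549 cells were pretreated for 1 h with 0.5 or 1 μM compound or 0.1% DMSO. They were then infected with A/WSN/33 at MOI 2 for 8 h with compound still present. Total RNA was isolated, reverse transcribed and analysed by qPCR for viral HA, NS1, M1 and M2 mRNA. Three independent experiments; mean ± SD.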

Influenza A virus [6] = assay: Antiviral activity against Influenza A virus A/WSN/33(H1N1) infected in human A549 cells assessed as reduction in NS1 mRNA level by qRT-PCR analysis; type: functional, organism-based; conditions: A/WSN/1933(H1N1); in short: as §2
Influenza A virus [7] = assay: Antiviral activity against Influenza A virus A/WSN/33(H1N1) infected in human A549 cells assessed as reduction in M1 mRNA level by qRT-PCR analysis; type: functional, organism-based; conditions: A/WSN/1933(H1N1); in short: as §2
Influenza A virus [8] = assay: Antiviral activity against Influenza A virus A/WSN/33(H1N1) infected in human A549 cells assessed as reduction in M2 mRNA level by qRT-PCR analysis; type: functional, organism-based; conditions: A/WSN/1933(H1N1); in short: as §2
Influenza A virus [9] = assay: Antiviral activity against Influenza A virus A/WSN/33(H1N1) infected in human Primary bronchial epithelial cells assessed as reduction in M1 mRNA level at 1 uM by qRT-PCR analysis; type: functional, organism-based; conditions: A/WSN/1933(H1N1), Primary bronchial epithelial cell
Influenza A virus [10] = assay: Antiviral activity against Influenza A virus A/WSN/33(H1N1)-PB2-Nanoluc virus infected in human HCT-116 cells assessed as decrease in Nano-luc at 1 uM pretreated for 1 hr followed viral infection incubated for 24 hrs by Nano-Glo luminescence assay; type: functional, organism-based; conditions: A/WSN/1933(H1N1)
Influenza A virus [11] = assay: Antiviral activity against Influenza A virus A/WSN/33(H1N1) infected in human A549 cells assessed as reduction in HA level at 1 uM pretreated for 8 hrs measured by Western blot analysis; type: functional, organism-based; conditions: A/WSN/1933(H1N1)
In short: (§3)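 A549 cells were pretreated with 1 μM compound or 0.1% DMSO, then infected with A/WSN/33 at MOI 2 for 8 h. Lysates were analysed by western blot for viral proteins, with β-actin as loading control. Three independent experiments.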

Influenza A virus [12] = assay: Antiviral activity against Influenza A virus A/WSN/33(H1N1) infected in human A549 cells assessed as reduction in NP level at 1 uM pretreated for 8 hrs measured by Western blot analysis; type: functional, organism-based; conditions: A/WSN/1933(H1N1); in short: as §3
Influenza A virus [13] = assay: Antiviral activity against Influenza A virus A/WSN/33(H1N1) infected in human A549 cells assessed as reduction in M1 level at 1 uM pretreated for 8 hrs measured by Western blot analysis; type: functional, organism-based; conditions: A/WSN/1933(H1N1); in short: as §3
Influenza A virus [14] = assay: Antiviral activity against Influenza A virus A/WSN/33(H1N1) infected in human A549 cells assessed as reduction in M mRNA level at 1 uM pretreated 1 hr before viral infection by smRNA FISH followed by fluorescence microscopy; type: functional, organism-based; conditions: A/WSN/1933(H1N1)
In short: (§4)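 A549 cells received 1 μM compound either 1 h before infection or 1 h after infection. Infection was with WSN at MOI 2 for 8 h. Viral M mRNA was detected by smRNA-FISH and fluorescence microscopy.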

Influenza A virus [15] = assay: Antiviral activity against Influenza A virus A/WSN/33(H1N1) infected in human A549 cells assessed as reduction in M mRNA level at 1 uM treated 1 hr after viral infection by smRNA FISH followed by fluorescence microscopy; type: functional, organism-based; conditions: A/WSN/1933(H1N1); in short: as §4
Influenza A virus [16] = assay: Antiviral activity against Influenza A virus A/WSN/33(H1N1) infected in human A549 cells assessed as reduction in M1 protein level at 1 uM treated 1 hr after viral infection by Western blot analysis; type: functional, organism-based; conditions: A/WSN/1933(H1N1)
In short: (§5)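 A549 cells received 1 μM compound 1 h before infection, or 1 h or 2 h after infection. Infection was with WSN at MOI 2 for 8 h. Lysates were analysed by western blot for viral proteins.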

Influenza A virus [17] = assay: Antiviral activity against Influenza A virus A/WSN/33(H1N1) infected in human A549 cells assessed as reduction in NP protein level at 1 uM treated 1 hr after viral infection by Western blot analysis; type: functional, organism-based; conditions: A/WSN/1933(H1N1); in short: as §5
[18] = molecular target: Hemagglutinin (Influenza A virus (A/Puerto Rico/8/1934(H1N1))) (UniProt P03452); assay: Inhibition of Influenza A virus A/WSN/33(H1N1) hemagglutinin assessed as inhibition of HA-mediated chicken erythrocytes membrane fusion at 0.08 to 5 uM incubated for 30 mins pH 5 by hemolysis inhibition assay; conditions: Influenza A virus (A/WSN/1933(H1N1)), dose 0.08-5 µM
In short: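 Chicken erythrocyte suspension was incubated on ice with WSN, with or without compound at a range of concentrations. The mixture was acidified to pH 5 and incubated at 37 °C for 30 min. NADH released by lysis was read at 340 as the fusion measure. Data are % of DMSO control; means of triplicates ± SD.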

Influenza A virus [19] = assay: Antiviral activity against Influenza A virus wild-type A/WSN/1933 (H1N1) infected in human A549 cells assessed as log reduction in viral titer at 25 uM by standard plaque assay; type: functional, organism-based
In short: (§6)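 A549 cells were infected in the absence or presence of 25 μM compound. For A/WSN/1933 the MOI was 0.01 and infection ran 24 h. For A/Panama/1999 the MOI was 0.1 and infection ran 48 h. Viral titers were determined by standard plaque assay.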

Influenza A virus [20] = assay: Antiviral activity against Influenza A virus A/Vietnam/2506/2004 (H5N1) infected in human A549 cells assessed as log reduction in viral titer at 25 uM by standard plaque assay; type: functional, organism-based
Influenza A virus [21] = assay: Antiviral activity against Influenza A virus A/Panama/1999 (H3N2) infected in human A549 cells assessed as log reduction in viral titer at 25 uM by standard plaque assay; type: functional, organism-based; in short: as §6
Influenza A virus [22] = assay: Antiviral activity against Influenza A virus A/California/07/2009 (HIN1) infected in human A549 cells assessed as reduction in infected cells up to 25 uM pretreated for 1 hr; type: functional, organism-based; conditions: A/California/07/2009(H1N1), dose microM <=25, time 1.0 hrs
Influenza A virus [23] = assay: Antiviral activity against Influenza A virus A/Wyoming/03/2003 (H3N2) infected in human A549 cells assessed as reduction in infected cells up to 25 uM pretreated for 1 hr; type: functional, organism-based; conditions: dose microM <=25, time 1.0 hrs
Influenza A virus [24] = assay: Antiviral activity against Influenza A virus A/WSN/33(H1N1) infected in human A549 cells assessed as viral replication measured after 24 hrs by immunofluorescence microscopy; type: functional, organism-based; conditions: A/WSN/1933(H1N1)
In short: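 A549 cells were infected with A/WSN/33 at MOI 0.01 for 24 h, then fixed in 4% formaldehyde and permeabilized with 0.1% Triton X-100. They were immunostained for NP with an Alexa-488 secondary plus DAPI and imaged on an image cytometer. Percent infection = NP-positive cells divided by total cells.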

A549 = assay: Cytotoxicity against human A549 cells by MTT assay; type: cell-based
In short: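 MTT assay run according to the manufacturer's instructions, concurrently with NP immunostaining of infected A549 cultures.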

[25] = Selectivity index, ratio of CC50 for human A549 cells to IC50 for antiviral activity against Influenza A virus A/WSN/33(H1N1) infected in human A549 cells; type: toxicity, cell-based; conditions: read-out: Selectivity Index
In short: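 Ratio of CC50 to IC50. IC50 came from A549 cells pretreated 2 h with compound, then infected 24 h with WSN-PB2-Nanoluc at MOI 0.02 and read by Nano-Glo luminescence. CC50 was measured by CellTiter-Glo.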

Chain of Hemagglutinin (Influenza A virus (A/Puerto Rico/8/1934(H1N1))) (P03452 whole entry, the tested form may be a part): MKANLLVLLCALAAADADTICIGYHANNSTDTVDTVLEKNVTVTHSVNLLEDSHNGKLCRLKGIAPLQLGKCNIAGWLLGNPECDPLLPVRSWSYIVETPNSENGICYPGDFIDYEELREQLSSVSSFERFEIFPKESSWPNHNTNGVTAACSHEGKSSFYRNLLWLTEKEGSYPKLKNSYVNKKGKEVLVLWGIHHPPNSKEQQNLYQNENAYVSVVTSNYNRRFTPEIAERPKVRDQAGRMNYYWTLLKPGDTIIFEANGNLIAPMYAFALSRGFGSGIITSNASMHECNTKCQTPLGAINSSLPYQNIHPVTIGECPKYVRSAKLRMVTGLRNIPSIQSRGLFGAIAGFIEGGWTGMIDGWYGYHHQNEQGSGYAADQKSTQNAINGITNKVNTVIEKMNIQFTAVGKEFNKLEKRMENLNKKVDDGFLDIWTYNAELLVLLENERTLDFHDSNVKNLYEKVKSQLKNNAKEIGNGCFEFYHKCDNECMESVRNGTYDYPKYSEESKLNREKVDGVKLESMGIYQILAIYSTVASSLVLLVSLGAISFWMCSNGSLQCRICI

In the case of `CCN(c1ccccc1C)S(=O)(=O)c1cc(Cl)ccc1Cl`, the Activity (Influenza A virus [1]) is reported as “Active”, the Activity (Influenza A virus [2]) is reported as “Active” and the Activity (Influenza A virus [3]) is reported as “Active”. For the same compound, the Activity (Influenza A virus [4]) was “inactive”, the Activity (Influenza A virus [5]) was “Active” and the Activity (Influenza A virus [6]) was “Active”. For the same compound, the Activity (Influenza A virus [7]) was “Active”, the Activity (Influenza A virus [8]) was “Active” and the Activity (Influenza A virus [9]) was “Active”. For the same compound, the IC50 (Influenza A virus [10]) was 16.8 µM, the Activity (Influenza A virus [11]) was “Active” and the Activity (Influenza A virus [12]) was “Active”. The Activity (Influenza A virus [13]) was “Active”, the Activity (Influenza A virus [14]) was “Active” and the Activity (Influenza A virus [15]) was “Active”. For the same compound, the Activity (Influenza A virus [16]) was “Active”, the Activity (Influenza A virus [17]) was “Active” and the Activity [18] was “Active”. For the same compound, the Activity (Influenza A virus [19]) was “Active”, the Activity (Influenza A virus [20]) was “Active” and the Activity (Influenza A virus [21]) was “Active”. The Activity (Influenza A virus [22]) was “Active”, the Activity (Influenza A virus [23]) was “inactive” and the IC50 (Influenza A virus [24]; A549, 24 h) was 0.04 µM. For the same compound, the IC90 (Influenza A virus [24]; A549, time 24 hrs) was 1.2 µM, the CC10 (A549) was greater than 25 µM and the CC50 (A549) was greater than 25 µM. For the same compound, the selectivity ratio [25] was greater than 625.
